In brackets after ≈: the same amount, converted by molar mass.
Key:
Assay type in all cases: functional
Streptococcus pyogenes [1] = experiment: Antibacterial activity against inducibly macrolide-lincosamide-streptogramin B resistant Streptococcus pyogenes by agar microdilution method
In short: (§1)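 Agar microdilution per NCCLS guidelines; MIC reported in μg/mL; differences treated as significant only when more than a factor of 2 (one dilution) apart.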

Staphylococcus aureus [2] = experiment: Antibacterial activity against efflux mediated macrolide resistant Staphylococcus aureus by agar microdilution method; in short: as §1
Staphylococcus aureus [3] = experiment: Antibacterial activity against inducibly macrolide-lincosamide-streptogramin B resistant Staphylococcus aureus by agar microdilution method; in short: as §1
Streptococcus pneumoniae [4] = experiment: Antibacterial activity against efflux mediated macrolide resistant Streptococcus pneumoniae by agar microdilution method; in short: as §1
Streptococcus pyogenes [5] = experiment: Antibacterial activity against efflux mediated macrolide resistant Streptococcus pyogenes by agar microdilution method; in short: as §1
Streptococcus pneumoniae [6] = experiment: Antibacterial activity against erythromycin-susceptible Streptococcus pneumoniae by agar microdilution method
In short: (§2)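 MIC by agar microdilution following NCCLS guidelines. Values in μg/mL. Only differences of more than one twofold dilution were treated as significant. Ery-S denotes erythromycin-susceptible strains.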

Streptococcus pyogenes [7] = experiment: Antibacterial activity against erythromycin-susceptible Streptococcus pyogenes by agar microdilution method; in short: as §2
Staphylococcus aureus [8] = experiment: Antibacterial activity against erythromycin-susceptible Staphylococcus aureus by agar microdilution method; in short: as §2
Moraxella catarrhalis = experiment: Antibacterial activity against Moraxella catarrhalis by agar microdilution method; in short: as §2
Staphylococcus aureus [9] = experiment: Antibacterial activity against constitutive macrolide-lincosamide-streptogramin B resistant Staphylococcus aureus by agar microdilution method; in short: as §1
Streptococcus pneumoniae [10] = experiment: Antibacterial activity against constitutive macrolide-lincosamide-streptogramin B resistant Streptococcus pneumoniae by agar microdilution method; in short: as §1
Streptococcus pyogenes [11] = experiment: Antibacterial activity against constitutive macrolide-lincosamide-streptogramin B resistant Streptococcus pyogenes by agar microdilution method; in short: as §1
Haemophilus influenzae = experiment: Antibacterial activity against Haemophilus influenzae by agar microdilution method; in short: as §2

Structure (SMILES) | MIC (Streptococcus pyogenes [1]) [mg/L] | MIC (Staphylococcus aureus [2]) [mg/L] | MIC (Staphylococcus aureus [3]) [mg/L] | MIC (Streptococcus pneumoniae [4]) [mg/L] | MIC (Streptococcus pyogenes [5]) [mg/L] | MIC (Streptococcus pneumoniae [6]) [mg/L] | MIC (Streptococcus pyogenes [7]) [mg/L] | MIC (Staphylococcus aureus [8]) [mg/L] | MIC (Moraxella catarrhalis) [mg/L] | MIC (Staphylococcus aureus [9]) [mg/L] | MIC (Streptococcus pneumoniae [10]) [mg/L] | MIC (Streptococcus pyogenes [11]) [mg/L] | MIC (Haemophilus influenzae) [mg/L]
CC[C@@H]1OC(=O)[C@H](C)[C@@H](O[C@@H]2C[C@](C)(OC)[C@H](O)[C@@H](C)O2)[C@@H](C)[C@@H](O[C@@H]2O[C@H](C)C[C@H](N(C)C)[C@H]2O)[C@](C)(O)C[C@@H](C)CN(C)[C@H](C)[C@@H](O)[C@]1(C)O | > 64 | 32 (≈ 42.7 µM) | > 64 | 8 (≈ 10.7 µM) | 16 (≈ 21.4 µM) | ≤ 0.125 | ≤ 0.125 | 1 (≈ 1.34 µM) | 0.25 (≈ 0.334 µM) | > 64 | > 64 | > 64 | 1 (≈ 1.34 µM)
CC[C@H]1OC(=O)[C@@H](C)[C@H](O[C@@H]2C[C@](C)(OC)[C@H](OC(=O)CNCCCNCCNc3cc4c(=O)c(C(=O)O)cn(C5CC5)c4cc3Cl)[C@@H](C)O2)[C@H](C)[C@H](O[C@H]2O[C@@H](C)C[C@@H](N(C)C)[C@@H]2O)[C@@](C)(O)C[C@H](C)CN(C)[C@@H](C)[C@H](O)[C@@]1(C)O |  | 0.25 (≈ 0.214 µM) | 0.25 (≈ 0.214 µM) |  |  | ≤ 0.125 | ≤ 0.125 | ≤ 0.125 | ≤ 0.125 | > 64 |  |  | 0.5 (≈ 0.428 µM)
CC[C@H]1OC(=O)[C@@H](C)[C@H](O[C@H]2C[C@@](C)(OC)[C@@H](OC(=O)CN)[C@H](C)O2)[C@@H](C)[C@H](O[C@H]2O[C@@H](C)C[C@@H](N(C)C)[C@@H]2O)[C@@](C)(O)C[C@H](C)CN(C)[C@@H](C)[C@@H]2OC(=O)O[C@@]12C | 32 (≈ 38.5 µM) | > 64 | > 64 | 32 (≈ 38.5 µM) | > 64 | ≤ 0.125 | ≤ 0.125 | 32 (≈ 38.5 µM) | > 64 | > 64 | > 64 | > 64 | > 64
CCC1OC(=O)[C@H](C)[C@@H](O[C@H]2C[C@@](C)(OC)[C@@H](OC(=O)CNCCSc3cnc4ccccc4n3)[C@H](C)O2)C(C)[C@@H](O[C@@H]2O[C@H](C)C[C@H](N(C)C)[C@H]2O)[C@](C)(O)C[C@@H](C)CN(C)[C@H](C)[C@@H](O)[C@]1(C)O (single isomer, unassigned) | 4 (≈ 4.02 µM) | 2 (≈ 2.01 µM) | 0.5 (≈ 0.503 µM) |  | 0.25 (≈ 0.251 µM) | ≤ 0.125 | ≤ 0.125 | 2 (≈ 2.01 µM) | 1 (≈ 1.01 µM) | > 64 | 16 (≈ 16.1 µM) | 16 (≈ 16.1 µM) | 4 (≈ 4.02 µM)
CCC1OC(=O)[C@H](C)[C@@H](O[C@H]2C[C@@](C)(OC)[C@@H](OC(=O)CNC(=O)CNC(=O)CSc3cnc4ccccc4n3)[C@H](C)O2)C(C)[C@@H](O[C@@H]2O[C@H](C)C[C@H](N(C)C)[C@H]2O)[C@](C)(O)C[C@@H](C)CN(C)[C@H](C)[C@@H](O)[C@]1(C)O (single isomer, unassigned) | 4 (≈ 3.75 µM) | 2 (≈ 1.88 µM) | 0.5 (≈ 0.469 µM) |  | 0.25 (≈ 0.235 µM) | ≤ 0.125 | 0.25 (≈ 0.235 µM) | 1 (≈ 0.939 µM) | 4 (≈ 3.75 µM) | > 64 | 16 (≈ 15 µM) | 16 (≈ 15 µM) | 4 (≈ 3.75 µM)
CCC1OC(=O)[C@H](C)[C@@H](O[C@H]2C[C@@](C)(OC)[C@@H](OC(=O)CNC(=O)CCNCCNc3cc4c(cc3F)c(=O)c(C(=O)O)cn4C3CC3)[C@H](C)O2)C(C)[C@@H](O[C@@H]2O[C@H](C)C[C@H](N(C)C)[C@H]2O)[C@](C)(O)C[C@@H](C)CN(C)[C@H](C)[C@@H](O)[C@]1(C)O (single isomer, unassigned) | 1 (≈ 0.858 µM) | 2 (≈ 1.72 µM) | 8 (≈ 6.86 µM) | 1 (≈ 0.858 µM) | 2 (≈ 1.72 µM) | ≤ 0.125 | ≤ 0.125 | 0.25 (≈ 0.215 µM) | 1 (≈ 0.858 µM) | > 64 | 4 (≈ 3.43 µM) | 4 (≈ 3.43 µM) | 4 (≈ 3.43 µM)
CCC1OC(=O)[C@H](C)[C@@H](O[C@H]2C[C@@](C)(OC)[C@@H](OC(=O)CNCCNC(=O)CSc3cnc4ccccc4n3)[C@H](C)O2)C(C)[C@@H](O[C@@H]2O[C@H](C)C[C@H](N(C)C)[C@H]2O)[C@](C)(O)C[C@@H](C)CN(C)[C@H](C)[C@@H](O)[C@]1(C)O (single isomer, unassigned) | 1 (≈ 0.951 µM) | 1 (≈ 0.951 µM) | 0.25 (≈ 0.238 µM) |  |  | ≤ 0.125 | ≤ 0.125 | 8 (≈ 7.61 µM) | 8 (≈ 7.61 µM) | > 64 | 8 (≈ 7.61 µM) | 8 (≈ 7.61 µM) | 8 (≈ 7.61 µM)
CCC1OC(=O)[C@H](C)[C@@H](O[C@H]2C[C@@](C)(OC)[C@@H](OC(=O)CNC(=O)CCNCCOCCNc3cc4c(=O)c(C(=O)O)cn(C5CC5)c4cc3Cl)[C@H](C)O2)C(C)[C@@H](O[C@@H]2O[C@H](C)C[C@H](N(C)C)[C@H]2O)[C@](C)(O)C[C@@H](C)CN(C)[C@H](C)[C@@H](O)[C@]1(C)O (single isomer, unassigned) | 0.5 (≈ 0.408 µM) | 1 (≈ 0.816 µM) | 2 (≈ 1.63 µM) | 0.5 (≈ 0.408 µM) | 1 (≈ 0.816 µM) | ≤ 0.125 | ≤ 0.125 | ≤ 0.125 | 0.5 (≈ 0.408 µM) | > 64 | 1 (≈ 0.816 µM) | 2 (≈ 1.63 µM) | 2 (≈ 1.63 µM)
CCC1OC(=O)[C@H](C)[C@@H](O[C@H]2C[C@@](C)(OC)[C@@H](OC(=O)CNC(=O)CCNCCOCCOCCNc3cc4c(cc3F)c(=O)c(C(=O)O)cn4C3CC3)[C@H](C)O2)C(C)[C@@H](O[C@@H]2O[C@H](C)C[C@H](N(C)C)[C@H]2O)[C@](C)(O)C[C@@H](C)CN(C)[C@H](C)[C@@H](O)[C@]1(C)O (single isomer, unassigned) | 4 (≈ 3.19 µM) | 16 (≈ 12.8 µM) | 32 (≈ 25.5 µM) | 4 (≈ 3.19 µM) | 16 (≈ 12.8 µM) | ≤ 0.125 | ≤ 0.125 | 0.5 (≈ 0.399 µM) | 2 (≈ 1.6 µM) | > 64 | 8 (≈ 6.38 µM) | 32 (≈ 25.5 µM) | 8 (≈ 6.38 µM)
CCC1OC(=O)[C@H](C)[C@@H](O[C@H]2C[C@@](C)(OC)[C@@H](OC(=O)CNCCCNCCNc3cc4c(cc3F)c(=O)c(C(=O)O)cn4C3CC3)[C@H](C)O2)C(C)[C@@H](O[C@@H]2O[C@H](C)C[C@H](N(C)C)[C@H]2O)[C@](C)(O)C[C@@H](C)CN(C)[C@H](C)[C@@H](O)[C@]1(C)O (single isomer, unassigned) | 0.25 (≈ 0.217 µM) | 0.5 (≈ 0.434 µM) | 1 (≈ 0.868 µM) |  | 0.5 (≈ 0.434 µM) | ≤ 0.125 | ≤ 0.125 | ≤ 0.125 | 0.25 (≈ 0.217 µM) | > 64 | 0.5 (≈ 0.434 µM) | 1 (≈ 0.868 µM) | 1 (≈ 0.868 µM)
CCC1OC(=O)[C@H](C)[C@@H](O[C@H]2C[C@@](C)(OC)[C@@H](OC(=O)CNC(=O)CSc3cnc4ccccc4n3)[C@H](C)O2)C(C)[C@@H](O[C@@H]2O[C@H](C)C[C@H](N(C)C)[C@H]2O)[C@](C)(O)C[C@@H](C)CN(C)[C@H](C)[C@@H](O)[C@]1(C)O (single isomer, unassigned) | 8 (≈ 7.93 µM) | 8 (≈ 7.93 µM) | 1 (≈ 0.992 µM) | 0.25 (≈ 0.248 µM) | 0.5 (≈ 0.496 µM) | ≤ 0.125 | ≤ 0.125 | 4 (≈ 3.97 µM) | 16 (≈ 15.9 µM) | > 64 | 16 (≈ 15.9 µM) | 32 (≈ 31.7 µM) | 8 (≈ 7.93 µM)
CCC1OC(=O)[C@H](C)[C@@H](O[C@H]2C[C@@](C)(OC)[C@@H](OC(=O)CNC(=O)CCNCCOCCNc3cc4c(cc3F)c(=O)c(C(=O)O)cn4C3CC3)[C@H](C)O2)C(C)[C@@H](O[C@@H]2O[C@H](C)C[C@H](N(C)C)[C@H]2O)[C@](C)(O)C[C@@H](C)CN(C)[C@H](C)[C@@H](O)[C@]1(C)O (single isomer, unassigned) | 4 (≈ 3.31 µM) | 4 (≈ 3.31 µM) | 4 (≈ 3.31 µM) | 4 (≈ 3.31 µM) | 8 (≈ 6.61 µM) | ≤ 0.125 | ≤ 0.125 | 0.25 (≈ 0.207 µM) | 1 (≈ 0.827 µM) | > 64 | 8 (≈ 6.61 µM) | 16 (≈ 13.2 µM) | 4 (≈ 3.31 µM)
CC[C@H]1OC(=O)[C@H](C)C(=O)[C@H](C)[C@@H](O[C@@H]2O[C@H](C)C[C@H](N(C)C)[C@H]2O)[C@](C)(OCC=Cc2cnc3ccccc3c2)C[C@@H](C)C(=O)[C@H](C)[C@H]2NC(=O)O[C@@]21C [CETHROMYCIN] |  | 0.25 (≈ 0.326 µM) | 0.25 (≈ 0.326 µM) |  |  | ≤ 0.125 | ≤ 0.125 | ≤ 0.125 | ≤ 0.125 | > 64 |  | 1 (≈ 1.31 µM) | 1 (≈ 1.31 µM)
O=C(O)c1cn(C2CC2)c2cc(N3CCNCC3)c(F)cc2c1=O [CIPROFLOXACIN] | 0.25 (≈ 0.754 µM) |  |  | 0.25 (≈ 0.754 µM) | ≤ 0.125 | ≤ 0.125 | 2 (≈ 6.04 µM) | ≤ 0.125 | ≤ 0.125 |  | 0.25 (≈ 0.754 µM) | 0.5 (≈ 1.51 µM) | ≤ 0.125
CC[C@H]1OC(=O)[C@H](C)C(=O)[C@H](C)[C@@H](O[C@@H]2O[C@H](C)C[C@H](N(C)C)[C@H]2O)[C@](C)(OC)C[C@@H](C)C(=O)[C@H](C)[C@H]2N(CCCCn3cnc(-c4cccnc4)c3)C(=O)O[C@]12C [TELITHROMYCIN] |  | 0.25 (≈ 0.308 µM) | 0.5 (≈ 0.616 µM) | 0.5 (≈ 0.616 µM) | 0.25 (≈ 0.308 µM) | ≤ 0.125 | ≤ 0.125 | ≤ 0.125 | ≤ 0.125 | > 64 |  | 8 (≈ 9.85 µM) | 1 (≈ 1.23 µM)
